Results on 11 molecules are retold here after ChEMBL document CHEMBL1148546, “3-Arylpiperazinylethyl-1H-pyrrolo[2,3-d]pyrimidine-2,4(3H,7H)-dione derivatives as novel, high-affinity and selective alpha(1)-adrenoceptor ligands” (Bioorg Med Chem Lett, 2006).

As usually defined, the Ki is a measure of affinity in units of concentration, obtained from inhibition or displacement. Read a high Ki as lower affinity.

Assay [1] deals with T1, 5-hydroxytryptamine receptor 1A (Homo sapiens, UniProt P08908).
T1 sequence (P08908 whole entry): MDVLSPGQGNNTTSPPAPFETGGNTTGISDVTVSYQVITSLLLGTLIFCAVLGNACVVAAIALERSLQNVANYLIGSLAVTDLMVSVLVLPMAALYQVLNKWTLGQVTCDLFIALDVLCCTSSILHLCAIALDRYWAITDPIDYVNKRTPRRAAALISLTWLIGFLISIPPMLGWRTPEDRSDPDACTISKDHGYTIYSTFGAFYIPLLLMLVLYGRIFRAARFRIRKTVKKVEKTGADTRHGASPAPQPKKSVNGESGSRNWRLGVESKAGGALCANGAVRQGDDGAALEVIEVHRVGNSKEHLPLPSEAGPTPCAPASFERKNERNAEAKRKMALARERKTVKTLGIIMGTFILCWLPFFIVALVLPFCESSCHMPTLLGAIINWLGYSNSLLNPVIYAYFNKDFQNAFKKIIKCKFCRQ
The experiment in a line: Binding affinity to 5HT1A.

For assay [2], the target named is T2, Adrenergic receptor alpha-1 (Homo sapiens, UniProt P35348+P25100+P35368).
T2 sequence (P35348 whole entry): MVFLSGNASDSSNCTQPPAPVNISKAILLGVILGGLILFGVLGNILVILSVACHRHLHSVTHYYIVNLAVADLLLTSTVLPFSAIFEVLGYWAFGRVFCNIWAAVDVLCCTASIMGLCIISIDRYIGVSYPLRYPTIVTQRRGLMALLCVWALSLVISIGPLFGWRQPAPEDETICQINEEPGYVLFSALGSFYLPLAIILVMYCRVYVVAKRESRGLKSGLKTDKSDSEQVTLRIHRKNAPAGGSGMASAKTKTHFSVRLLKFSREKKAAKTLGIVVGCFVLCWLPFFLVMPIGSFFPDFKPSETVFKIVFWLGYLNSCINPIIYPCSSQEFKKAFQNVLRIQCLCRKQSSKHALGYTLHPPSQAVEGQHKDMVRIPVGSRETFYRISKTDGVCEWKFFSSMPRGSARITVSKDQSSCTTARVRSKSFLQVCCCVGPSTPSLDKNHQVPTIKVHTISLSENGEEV
T2 sequence (P25100 whole entry): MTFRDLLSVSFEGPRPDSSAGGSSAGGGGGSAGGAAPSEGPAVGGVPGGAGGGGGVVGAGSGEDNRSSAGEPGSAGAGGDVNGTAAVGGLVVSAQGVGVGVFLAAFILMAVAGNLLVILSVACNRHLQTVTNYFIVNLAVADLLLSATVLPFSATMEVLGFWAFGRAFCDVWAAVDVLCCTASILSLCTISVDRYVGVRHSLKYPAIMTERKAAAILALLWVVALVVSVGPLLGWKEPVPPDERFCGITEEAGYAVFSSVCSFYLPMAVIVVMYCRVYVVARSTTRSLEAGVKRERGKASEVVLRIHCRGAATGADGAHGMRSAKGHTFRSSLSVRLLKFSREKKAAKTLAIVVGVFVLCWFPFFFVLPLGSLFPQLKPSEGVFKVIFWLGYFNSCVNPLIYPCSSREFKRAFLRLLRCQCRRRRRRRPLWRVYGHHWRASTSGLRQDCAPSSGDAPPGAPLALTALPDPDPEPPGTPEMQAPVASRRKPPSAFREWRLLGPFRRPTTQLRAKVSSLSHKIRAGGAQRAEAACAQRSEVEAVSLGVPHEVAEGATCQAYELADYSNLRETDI
T2 sequence (P35368 whole entry): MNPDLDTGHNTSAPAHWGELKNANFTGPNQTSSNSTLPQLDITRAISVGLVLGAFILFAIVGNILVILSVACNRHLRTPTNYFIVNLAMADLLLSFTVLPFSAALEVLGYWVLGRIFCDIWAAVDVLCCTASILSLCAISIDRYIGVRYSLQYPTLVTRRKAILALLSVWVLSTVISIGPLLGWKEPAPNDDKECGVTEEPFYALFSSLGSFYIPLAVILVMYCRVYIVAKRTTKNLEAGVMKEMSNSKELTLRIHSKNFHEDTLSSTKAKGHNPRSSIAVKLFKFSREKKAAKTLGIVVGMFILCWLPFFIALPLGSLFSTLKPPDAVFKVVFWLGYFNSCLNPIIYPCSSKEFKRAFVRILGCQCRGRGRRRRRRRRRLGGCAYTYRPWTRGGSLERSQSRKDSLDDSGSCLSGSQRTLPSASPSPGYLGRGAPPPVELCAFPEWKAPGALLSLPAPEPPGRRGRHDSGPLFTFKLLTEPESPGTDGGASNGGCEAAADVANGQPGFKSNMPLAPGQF
The experiment in a line: Binding affinity to adrenergic alpha-1 receptor. Type of assay: protein assay.

For assay [3], the species on record is Homo sapiens. The experiment in a line: Selectivity for 5HT1A over adrenergic alpha-1 receptor. In a few lines:
(§1)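 Selectivity is the ratio of Ki at 5-HT1A, D1 or D2 to Ki at α1. Ki values are means (±SD) of three separate experiments.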

A further assay has as its target D(2) dopamine receptor (Homo sapiens, UniProt P14416). The assay can be described thus: Binding affinity to dopamine D2 receptor.
For assay [4], the species on record is Homo sapiens. The assay can be described thus: Selectivity for dopamine D1 over adrenergic alpha-1 receptor. The essentials:
as §1

Assay [5] in a line: Selectivity for dopamine D2 over adrenergic alpha-1 receptor. The essentials:
as §1

The target of the next assay is D(1A) dopamine receptor (Homo sapiens, UniProt P21728). The experiment in a line: Binding affinity to dopamine D1 receptor.
Sequence of D(1A) dopamine receptor (P21728 whole entry): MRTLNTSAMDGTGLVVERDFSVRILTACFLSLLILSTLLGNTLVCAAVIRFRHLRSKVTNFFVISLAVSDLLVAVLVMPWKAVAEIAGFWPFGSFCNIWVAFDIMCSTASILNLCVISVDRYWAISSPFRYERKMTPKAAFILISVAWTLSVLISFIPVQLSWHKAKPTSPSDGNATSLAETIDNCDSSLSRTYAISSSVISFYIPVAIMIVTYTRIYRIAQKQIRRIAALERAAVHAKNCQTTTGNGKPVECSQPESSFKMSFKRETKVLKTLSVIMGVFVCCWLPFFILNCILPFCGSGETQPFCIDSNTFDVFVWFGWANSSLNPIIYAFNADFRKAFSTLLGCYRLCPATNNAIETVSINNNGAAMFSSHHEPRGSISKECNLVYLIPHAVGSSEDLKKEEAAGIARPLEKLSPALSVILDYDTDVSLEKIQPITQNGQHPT

Sequence of D(2) dopamine receptor (P14416 whole entry): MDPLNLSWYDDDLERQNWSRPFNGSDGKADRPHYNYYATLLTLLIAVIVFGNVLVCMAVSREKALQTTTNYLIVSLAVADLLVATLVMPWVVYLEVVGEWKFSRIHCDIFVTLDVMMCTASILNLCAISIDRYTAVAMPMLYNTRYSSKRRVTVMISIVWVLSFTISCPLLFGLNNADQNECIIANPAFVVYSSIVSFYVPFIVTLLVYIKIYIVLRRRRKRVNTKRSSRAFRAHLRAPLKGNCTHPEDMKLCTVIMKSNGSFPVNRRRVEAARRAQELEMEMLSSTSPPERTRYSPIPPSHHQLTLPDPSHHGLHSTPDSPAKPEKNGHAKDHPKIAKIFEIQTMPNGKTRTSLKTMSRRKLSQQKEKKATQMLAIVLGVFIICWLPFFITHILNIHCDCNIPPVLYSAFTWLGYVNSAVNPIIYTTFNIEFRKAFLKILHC

Regarding `COc1ccccc1N1CCN(CCn2c(=O)[nH]c3[nH]c(-c4ccc(C)cc4)cc3c2=O)CC1`, the Ki stood at 333 nM in assay [1] and 4.97 nM in assay [2]. Moreover, the Ratio Ki in the assay listed under Homo sapiens [3] worked out at 67.
As to `O=c1[nH]c2[nH]c(-c3ccccc3Cl)cc2c(=O)n1CCN1CCN(c2ccccc2Cl)CC1`, the Ki in assay [1] amounted to 64.9 nM; on D(2) dopamine receptor, 356 nM; in assay [2] it was 6.28 nM; on D(1A) dopamine receptor, 567 nM. Besides, the results for the Ratio Ki (in the assay listed under Homo sapiens [4]; in the assay filed under Homo sapiens [3]; in assay [5]) were 90, 10 and 57, respectively.
With `COc1ccc(-c2cc3c(=O)n(CCN4CCN(c5ccccc5OC)CC4)c(=O)[nH]c3[nH]2)cc1`, the figures for the Ki in assay [1] and in assay [2] were 113 nM and 5.47 nM, respectively. In the assay filed under Homo sapiens [3], the Ratio Ki was determined as 21.
As to `COc1ccccc1N1CCN(CCn2c(=O)[nH]c3[nH]c(-c4ccccc4C)cc3c2=O)CC1`, the Ki in assay [1] was found to be 295 nM; in assay [2] it was 1.19 nM. Besides, in the assay filed under Homo sapiens [3], the Ratio Ki turned out to be 248.
For `COc1ccccc1-c1cc2c(=O)n(CCN3CCN(c4ccccc4OC)CC3)c(=O)[nH]c2[nH]1`, the Ki in assay [1] worked out at 157 nM; in assay [2] it was 1.63 nM. Also, the Ratio Ki in the assay filed under Homo sapiens [3] was 97.
In the case of `COc1ccccc1N1CCN(CCn2c(=O)[nH]c3[nH]c(-c4ccc(Cl)cc4)cc3c2=O)CC1`, the Ki in assay [1] came out at 401 nM; in assay [2], 4.08 nM. In addition, the Ratio Ki in the assay filed under Homo sapiens [3] came to 98.
Turning to `COc1ccccc1-c1cc2c(=O)n(CCN3CCN(c4ccccc4Cl)CC3)c(=O)[nH]c2[nH]1`, the Ki in assay [1] is 1030 nM; at D(2) dopamine receptor it was 363 nM; in assay [2] it was 3.32 nM; at D(1A) dopamine receptor, 8550 nM. The Ratio Ki was greater than 2500 in the assay listed under Homo sapiens [4], 310 in the assay filed under Homo sapiens [3] and 109 in assay [5].
Regarding `Cc1ccccc1-c1cc2c(=O)n(CCN3CCN(c4ccccc4Cl)CC3)c(=O)[nH]c2[nH]1`, the Ki in assay [1] was found to be 1450 nM; on D(2) dopamine receptor it was 627 nM; in assay [2] it was 2.8 nM; at D(1A) dopamine receptor, 1040 nM. The Ratio Ki in the assay filed under Homo sapiens [4] worked out at 371; in the assay listed under Homo sapiens [3], 518; in assay [5], 224.
With `COc1ccccc1N1CCN(CCn2c(=O)[nH]c3[nH]c(-c4ccccc4)cc3c2=O)CC1`, the Ki in assay [1] was determined as 122 nM; in assay [2] it was 1.99 nM. Moreover, the Ratio Ki in the assay filed under Homo sapiens [3] is 61.
Consider `O=c1[nH]c2[nH]c(-c3ccccc3)cc2c(=O)n1CCN1CCN(c2ccccc2Cl)CC1`, for which the inhibitory constant (Ki) worked out at 1540 nM in assay [1], 137 nM at D(2) dopamine receptor, 4.71 nM in assay [2] and 516 nM at D(1A) dopamine receptor. Also, the values for the Ratio Ki (in the assay filed under Homo sapiens [4]; in the assay filed under Homo sapiens [3]; in assay [5]) were 110, 327 and 29, respectively.
Turning to `COc1ccccc1N1CCN(CCn2c(=O)[nH]c3[nH]c(-c4ccccc4Cl)cc3c2=O)CC1`, the Ki turned out to be 19.1 nM in assay [1] and 2.18 nM in assay [2]. For the same molecule, the Ratio Ki in the assay listed under Homo sapiens [3] is 8.8.
